Experimental data as given in ChEMBL document CHEMBL3272232, “Inhibitors of folate biosynthesis. 1. Inhibition of dihydroneopterin aldolase by pteridine derivatives” (J Med Chem, 1977).
≈ marks a conversion by molar mass, not a printed value.

Tests used:
Escherichia coli [1] = assay: Inhibition of Escherichia coli dihydroneopterin aldolase assessed as [14C]glycolaldehyde formation using [14C]neopterin substrate by scintillation counting
How it was run: (§1)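 Enzyme from E. coli B grown in corn steep liquor medium with methionine and glutamic acid, homogenized, cleared of debris and heat-treated. Substrate is 14C-neopterin with unlabeled neopterin, reduced by dithionite to dihydroneopterin in ammonium acetate pH 9.6 with EDTA and mercaptoethanol. Test pteridines are dithionite-reduced. Incubation runs 30 min at 37 °C in the dark and is stopped with Norit A in 2 N acetic acid. The supernatant is scintillation counted.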

Escherichia coli [2] = assay: Inhibition of Escherichia coli dihydroneopterin aldolase assessed as [14C]glycolaldehyde formation using [14C]neopterin substrate at 50 ug/ml by scintillation counting; how it was run: as §1

Row | SMILES | ID50 (Escherichia coli [1]) [µg/mL] | inhibition (Escherichia coli [2]) [%]
1 | Nc1nc(O)c2c(n1)NC(O)C(C(=O)O)=N2 (stereo unspecified) | > 50 | –
2 | CCOC(OCC)C1=Nc2c(O)nc(N)nc2NC1 | > 50 | –
3 | CC1(C)Nc2nc(N)nc(O)c2N=C1CO | 1 (≈ 4.48 µM) | –
4 | Nc1nc(O)c2c(n1)NCC(/C=N/O)=N2 | > 50 | –
5 | Nc1nc(O)c2c(n1)NCC=N2 | > 50 | –
6 | Nc1nc(O)c2c(n1)NCC(CCCc1ccccc1)=N2 | > 50 | –
7 | CCCCCCCCC1=Nc2c(O)nc(N)nc2NC1 | > 50 | –
8 | Nc1nc(O)c2c(n1)NC(CO)C=N2 (stereo unspecified) | > 50 | –
9 | Nc1nc2c(c(=O)[nH]1)N=C(C=O)CN2 | – | 75
10 | CC(C)C1=Nc2c(N)nc(N)nc2NC1C(C)C (stereo unspecified) | > 50 | –

Other lines, results leading:

Row | ID50 (Escherichia coli [1]) [µg/mL] | inhibition (Escherichia coli [2]) [%] | SMILES
11 | 5 (≈ 24 µM) | – | NC(=O)C1=Nc2c(O)nc(N)nc2NC1
12 | 30 (≈ 154 µM) | – | Nc1nc2c(c(=O)[nH]1)N=C(CO)CN2
13 | > 50 | – | OCC1=Nc2c(O)nc(S)nc2NC1
14 | > 50 | – | Nc1nc(O)c2c(n1)NCC(C(=O)O)=N2
15 | > 50 | – | CC1=Nc2c(O)nc(N)nc2NC1
16 | > 50 | – | Nc1nc(N)c2c(n1)NCC(CO)=N2
